Screening data as filed in PubChem.
Compounds with a hit are over-represented: about 1.8% of the library has one in this group of screens.
HNF4A DNA FP – change in binding of human HNF4A to DNA, primary screen, biochemical, fluorescence polarization, FITC-DNA. 1 h. Hepatocyte nuclear factor 4-alpha (Homo sapiens), P41235. activity change, % at 10 µM. AID 1224865, 2016. 0.3% of 360,000 active; in the data active = activity change above about 30%, passing the limit was not always enough
CSN inh – inhibitors of CSN-mediated cullin deneddylation, primary screen, biochemical, fluorescence polarization, uHTS; COP9 signalosome complex subunit 5 (Homo sapiens), Q92905; Purified CSN, SCF-Nedd8-OG deneddylation; inhibition, % at 12.5 µM; 0.38% of 360,000 active; AID 651999, 2013;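 active = pattern-corrected inhibition above about 35%, with an unprinted fluorescence ratio check between 0.5 and 1.5, limit read from the data, passing the limit was not always enough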
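assay system = purified human Csn5 enzyme expressed in HEK293T cells | amount = 0.24 nM enzyme | buffer or medium = Tris/NaCl/DTT buffer, pH 7.5 | reagent = 10 nM SCFSkp2-Nedd8OG | compound = one concentration, 12.5 µM, 0.25% DMSO | times = 90 min reaction at room temperature | signal = FP | read-out basis = % inhibition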
TPT1 inhibitor – Candida albicans TPT1 enzyme inhibitors, primary screen, biochemical, fluorescence polarization; tRNA 2'-phosphotransferase TPT1 (Candida albicans SC5314); recombinant caTPT1, FP RNA substrate dephosphorylation; inhibition, % at 5 µM; 0.81% of 300,000 active;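 active = inhibition above the mean of all tested compounds plus 3 SD, set per screening campaign, cut at about 24% in these data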
SENP1 FRET inh – human SENP1 catalytic domain inhibitors, primary screen, biochemical, FRET, uHTS; Sentrin-specific protease 1 (Homo sapiens), Q9P0U3; recombinant SENP1 catalytic domain, CyPet-SUMO1-YPet FRET cleavage; inhibition, % at 10 µM; 0.21% of 360,000 active; AID 624204, 2012;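 active = inhibition at least 30% at 10 µM, raw YFP signal under a set limit, fluorescence ratio 0.5 to 1.5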
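Test system: human SENP1 catalytic domain; medium: Tris pH 8 buffer plus EDTA, NaCl, BME, BSA, NP40, catalase; incubation: 50 min reaction at room temperature; technique: FRET, CFP and YFP emission; controls: no-enzyme low control and enzyme-plus-DMSO high control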
Rpn11 inh – Rpn11 (PSMD14) deubiquitinase inhibitors, primary screen, biochemical, fluorescence polarization, uHTS | 0.59% of 360,000 active | human 26S proteasome, Ub4-pepOG fluorescence polarization; 20S core pre-blocked with epoxomicin | 26S proteasome non-ATPase regulatory subunit 14 (Homo sapiens), O00487 | calls only at 20 µM;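 active = inhibition at 20 µM, scaled to each plate's controls, above about 33%, limit read from the data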
Target sequence (O00487 whole entry, looked up): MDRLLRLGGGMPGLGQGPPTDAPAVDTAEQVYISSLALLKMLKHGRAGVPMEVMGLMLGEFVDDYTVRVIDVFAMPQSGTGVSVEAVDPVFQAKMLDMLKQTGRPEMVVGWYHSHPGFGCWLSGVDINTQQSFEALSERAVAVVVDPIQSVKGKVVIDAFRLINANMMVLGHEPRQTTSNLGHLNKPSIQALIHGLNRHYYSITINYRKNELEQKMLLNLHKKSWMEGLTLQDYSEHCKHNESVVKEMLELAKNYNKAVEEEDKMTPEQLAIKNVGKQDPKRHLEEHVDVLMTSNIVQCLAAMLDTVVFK
SUMO HTRF inh – inhibitors of in vitro SUMOylation cascade, primary screen, biochemical, HTRF, uHTS | AID 2006, 2009 | inhibition, % at 35 µM | 0.36% of 290,000 active | HTRF SUMOylation assay, SAE1/SAE2 + UBC9; in the data active = inhibition above about 50%, passing the limit was not always enough
Target sequence (P63279 whole entry, looked up): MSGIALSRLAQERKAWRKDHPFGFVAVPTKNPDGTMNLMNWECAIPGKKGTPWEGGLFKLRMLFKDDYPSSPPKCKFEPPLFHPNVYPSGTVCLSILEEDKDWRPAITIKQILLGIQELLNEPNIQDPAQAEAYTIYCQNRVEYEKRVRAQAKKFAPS
Rpn11 confirm – Rpn11 (PSMD14) deubiquitinase inhibitors, confirmation, biochemical, fluorescence polarization, single concentration; shares compounds with Rpn11 inh; purified human 26S proteasome, Ub4-pepOG fluorescence polarization; proteasome pretreated with epoxomicin; inhibition, % at 20 µM; 29% of 1,900 active
MMP-2 counter – MMP-2 enzyme inhibition, confirmation, counter-screen for RPN11 inhibitor project, biochemical, fluorescence, single concentration. recombinant MMP-2, FRET peptide cleavage fluorescence. shares compounds with Rpn11 inh. 4% of 1,900 active. inhibition, % at 20 µM;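 also: human MMP-2 activated beforehand with APMA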
Thrombin FP – bovine thrombin protease inhibition, confirmation, counter-screen for Rpn11 inhibitor project, biochemical, fluorescence polarization, single concentration. 13% of 1,900 active. AID 602333, 2012. inhibition, % at 20 µM. bovine thrombin cleavage of Ub4-pepOG. shares compounds with Rpn11 inh;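 active = mean inhibition at least 40% at 20 µM, or signal 3 deviations below plate average, so some actives read negative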
Of the large screens only hits and unclear results are named; the others gave an inactive call (follow-up assays come after a bar, where shown). Rule as the data show it, unless noted: active = inhibition above about 40%; inactive = the rest.

COc1cc(NC(=O)CNc2ccc(Cl)c(S(=O)(=O)N3CCOCC3)c2)cc(OC)c1	none (no result: TPT1 inhibitor, SUMO HTRF inh)
COc1cccc(/C=N/NC(=O)CSc2cccc3cccnc23)c1	Rpn11 inh active | Rpn11 confirm inactive | MMP-2 counter inactive | Thrombin FP inactive
O=C(COc1ccccc1)NN1C(=O)CSC1=S	none
COCCCn1c(=O)/c(=C\c2ccccc2OC(F)F)s/c1=C(/C#N)C(N)=O	Rpn11 inh active | Rpn11 confirm inactive | MMP-2 counter inactive | Thrombin FP inactive
Cc1nonc1NC(=O)Nc1cccnc1	Rpn11 inh active | Rpn11 confirm inactive | MMP-2 counter inactive | Thrombin FP inactive
Cc1ccc(-n2c(SCC(=O)NCC3CCCO3)nc3ccccc3c2=O)cc1 (stereo not given)	none (no result: TPT1 inhibitor, SUMO HTRF inh)
Cc1ccc(-c2[nH]ncc2/C=N/n2c(COc3ccccc3)nc3ccccc3c2=O)cc1	none
CCCCn1nc(CC(=O)O)c2ccccc2c1=O	none
CC(C)C(NS(=O)(=O)c1ccc2c(c1)Cc1cc(S(=O)(=O)NC(C(=O)O)C(C)C)ccc1-2)C(=O)O (stereo not given)	none
O=C(O)c1ccc(N=Nc2c(O)ccc3ncccc23)cc1	Rpn11 inh active | Rpn11 confirm inactive | MMP-2 counter inactive | Thrombin FP inactive
Cc1ccc2nsnc2c1N	none
O=C(Nc1nc(-c2ccco2)c(-c2ccco2)s1)c1c(F)cccc1Cl	CSN inh 48.9, Rpn11 inh active (no result: TPT1 inhibitor, SUMO HTRF inh) | Rpn11 confirm inactive | MMP-2 counter inactive | Thrombin FP inactive
CCOc1ccc(C(=O)N/N=C/c2cc([N+](=O)[O-])cs2)cc1	none
O=C(CN1CCN(c2ccccn2)CC1)Nc1ccccc1	none
CCC(CO)Oc1cc(NC(=O)c2ccc(N)cc2)c2ncn(C(C)C)c2c1 (stereo not given)	Rpn11 inh active (no result: TPT1 inhibitor, SUMO HTRF inh) | Rpn11 confirm 44.4 | MMP-2 counter inactive | Thrombin FP inactive
O=C(NCc1ccccc1)C(c1cccc2ccccc12)n1c(=O)c(-c2ccco2)nc2ccccc21 (stereo not given)	none (no result: TPT1 inhibitor, Rpn11 inh, SUMO HTRF inh)
Cc1ccnc(NC(=O)Nc2ccc3c(c2)N(C)C(=O)CS3)c1	Rpn11 inh active | Rpn11 confirm inactive | MMP-2 counter inactive | Thrombin FP inactive
Cc1cccc(OCCCC(=O)NC2CCCCC2)c1	none
COC(=O)c1csc(S(=O)(=O)N2CCCCC2)c1OC	none
O=C(Nc1nc2c(s1)CCCC2)c1ccc(Br)o1	Rpn11 inh active | Rpn11 confirm inactive | MMP-2 counter inactive | Thrombin FP inactive
